These results are taken from ChEMBL document CHEMBL4038269, “Design, synthesis and evaluation of novel feruloyl-donepezil hybrids as potential multitarget drugs for the treatment of Alzheimer's disease” (Eur J Med Chem, 2017).

The source made the active and inactive calls.

As usually defined, the inhibition in vivo is the relative decrease from the control value, in per cent. In general, EC50 refers to the concentration giving half of the maximal effect.

The subject of assay [1] is Mus musculus. Nature of the assay: In vivo inhibition of 5-LOX activity in carrageenan-induced Swiss mouse serum at 100 umol/kg, po pretreated for 1 hr followed by carrageenan challenge after 3 hrs by ELISA relative to control. Type of assay: functional. The method, boiled down:
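Male Swiss mice given oral drug (100 µmol/kg) or vehicle 1 h before intraplantar carrageenan (legend: 400 µg/paw). At 3 h, animals anaesthetised with chloral hydrate and cardiac blood taken. Serum separated (1500 rpm, 20 min) and frozen at -70 °C. COX-1, COX-2 and 5-LOX measured by specific sandwich ELISA at 450 nm. Expressed as % enzymatic activity, mean ± SEM, n=8.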

The subject of assay [2] is Mus musculus. Kind of assay: Antinociceptive activity in carrageenan-induced Swiss mouse model of mechanical hyperalgesia at 100 umol/kg, po pretreated for 1 hr followed by carrageenan challenge measured at 3 hrs post dose by Von Frey filament assay. The assay is classed as functional, organism-based. A digest of the protocol:
(§1)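 Male Swiss mice (n=8) dosed orally with 100 µmol/kg or vehicle 1 h before intraplantar carrageenan (100 µg/paw). Mechanical threshold measured by up-and-down Von Frey method after 60 min acclimation on a wire screen. Started at 0.4 g filament, ≥6 trials at 10 s intervals, about 4 s per application. Reported as mean threshold in grams ± SEM.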

The nature of assay [3]: Antioxidant activity assessed as DPPH radical scavenging activity measured after 30 mins. Type of assay: functional. A digest of the protocol:
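DPPH scavenging: compound at 12.5, 25, 50 and 100 µM in ethanol (4 mL) mixed with 1 mL of 0.5 mM DPPH in ethanol. Shaken 30 min at room temperature, absorbance read at 517 nm. % inhibition = (A control − A sample)/A control × 100. Run in triplicate; EC50 obtained by linear regression of mean values.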

Assay [4] has as its system Mus musculus. Nature of the assay: Antinociceptive activity in carrageenan-induced Swiss mouse model of mechanical hyperalgesia at 100 umol/kg, po pretreated for 1 hr followed by carrageenan challenge measured at 3 hrs to 7 hrs post dose by Von Frey filament assay. The assay is classed as functional, organism-based. A digest of the protocol: as §1
For assay [5], the system named is Mus musculus. Nature of the assay: Anti-inflammatory activity in Swiss mouse model of LPS-induced peritonitis assessed as inhibition of leukocyte migration at 100 umol/kg, po pretreated for 30 mins followed by LPS challenge measured after 4 hrs by Neubauer chamber method. Type of assay: functional, organism-based. A digest of the protocol: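 Adult male Swiss mice (22-28 g), n=8 per group, dosed orally with 100 µmol/kg or vehicle (saline + DMSO 2%). 30 min later E. coli 026:B6 LPS, 100 µg/kg i.p. in sterile saline. Killed at 4 h by halothane overdose. Peritoneum lavaged with 10 ml PBS containing 0.5% sodium citrate. Total leukocytes counted in a Neubauer chamber, expressed as cells per cavity, mean ± SEM.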

Assay [6] deals with SH-SY5Y. Kind of assay: Neuroprotective activity in human SH-SY5Y cells assessed as reduction in amyloid beta (1 to 42)-induced late neuronal death at 20 uM after 24 hrs by propidium iodide staining based fluorescence microscopic method. Type of assay: functional, cell-based. The method, boiled down: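 SH-SY5Y cells at 5×10^3 cells/well, grown 24 h, then compound (20 µM) with Aβ1-42 oligomers for 24 h at 37 °C; oligomers 10 µM in methods, 20 µM in legend. Stained with propidium iodide (25 µg/mL in PBS) for 10 min. Four random fields of 50–100 cells scored by fluorescence microscopy; dead cells % = PI-positive/total × 100.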

For assay [7], the target named is T1, Nuclear factor erythroid 2-related factor 2 (Homo sapiens) (UniProt Q16236).
T1 sequence (whole entry): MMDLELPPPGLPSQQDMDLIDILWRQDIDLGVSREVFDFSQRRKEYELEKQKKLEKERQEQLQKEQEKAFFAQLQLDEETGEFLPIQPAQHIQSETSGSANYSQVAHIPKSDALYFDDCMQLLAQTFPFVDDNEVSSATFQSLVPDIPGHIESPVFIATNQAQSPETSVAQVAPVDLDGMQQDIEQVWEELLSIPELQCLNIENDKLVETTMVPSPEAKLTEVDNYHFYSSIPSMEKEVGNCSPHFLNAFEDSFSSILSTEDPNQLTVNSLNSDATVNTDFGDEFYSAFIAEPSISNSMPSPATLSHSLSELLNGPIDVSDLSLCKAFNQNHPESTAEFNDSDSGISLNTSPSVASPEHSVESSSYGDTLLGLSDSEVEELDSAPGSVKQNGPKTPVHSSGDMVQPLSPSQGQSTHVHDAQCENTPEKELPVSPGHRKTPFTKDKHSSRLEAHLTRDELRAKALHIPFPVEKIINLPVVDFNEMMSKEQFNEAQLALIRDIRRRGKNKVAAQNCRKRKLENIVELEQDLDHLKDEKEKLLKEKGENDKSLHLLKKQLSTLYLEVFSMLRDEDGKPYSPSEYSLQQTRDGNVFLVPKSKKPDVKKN
Nature of the assay: Induction of Nrf2 nuclear translocation in human SH-SY5Y cells assessed as Nrf2 binding to antioxidant response element at 20 uM measured after 1 to 6 hrs by TransAM ELISA. Type of assay: cell-based. The following applies: TDE = time-dependent effect. The method, boiled down: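 SH-SY5Y cells seeded at 2×10^6 per 60 mm dish, grown 24 h, then given 20 µM compound for 1-6 h at 37 °C. Nuclear extracts prepared by kit. 20 µg nuclear protein tested for Nrf2 DNA binding by TransAM Nrf2 immunoassay. Expressed as % of control cells; mean ± SD of three experiments. Nrf2-transfected COS-7 cells served as positive control.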
Background: An ELISA detects its analyte on a solid surface through an enzyme-linked reagent.

Assay [8] has as its system SH-SY5Y. Kind of assay: Antioxidant activity in human SH-SY5Y cells assessed as reduction in H2O2-induced reactive oxygen species formation at 20 uM pretreated for 24 hrs followed by H2O2 addition measured after 30 mins DCFH-DA probe based fluorescence assay. The assay is classed as functional, cell-based. A digest of the protocol:
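SH-SY5Y cells treated 24 h with compound (20 µM in figure), then exposed to 100 µM H2O2 for 30 min. Intracellular ROS read with DCFH-DA probe (10 µg/mL, 30 min preload) at ex 485/em 535 nm. Expressed as % of control cells; mean ± SD, three independent experiments.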

Assay [9] concerns SH-SY5Y. Kind of assay: Copper chelating activity in human SH-SY5Y cells assessed as reduction in CuSO4/H2O2-induced reactive oxygen species formation at 10 to 20 uM after 30 mins by DCFH-DA probe based fluorescence assay. The assay is classed as functional, cell-based. The method, boiled down:
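SH-SY5Y cells seeded at 3 x 10^4 cells/well and preloaded with DCFH-DA (10 µg/mL, 30 min, room temperature). Then given compound (5, 10, 20 µM) with FeSO4/H2O2 or CuSO4/H2O2 for 30 min; metal 25 µM and H2O2 100 µM per figure legend. Fluorescence read at ex 485/em 535 nm, arbitrary units. Mean ± SD of three experiments.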

A short description of assay [10]: Metal chelating activity assessed as absorption maximum for compound-Fe2+ complex formation at 75 uM after 30 mins by UV-Vis spectrophotometric method (reference value: 237.2 nanometer). Type of assay: functional. A digest of the protocol:
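UV-Vis spectra in ethanol of compound at 75 µM alone or after 30 min incubation with CuSO4, FeSO4, FeCl3 or ZnCl2 (150 µM). Absorption maxima recorded.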

As for `COc1cc(/C=C/C(=O)OCC2CCN(Cc3ccccc3)CC2)ccc1O`, in assay [1], the inhibition in vivo at 100 µmol/kg came to 30%. The result in [2], in [4], in assay [6], in assay [8] and in assay [9] was Active. Further, the concentration for a half-maximal effect (EC50) in [3] is 49.4 µM. Moreover, the inhibition result in assay [5] was “Active”. In addition, the figures for the Activity result in assay [7] and in assay [10] were “Tde” and 249 nm, respectively.
